Laboratory results published in ChEMBL document CHEMBL1212913, “Quinazolin-4-one derivatives: A novel class of noncompetitive NR2C/D subunit-selective N-methyl-D-aspartate receptor antagonists” (J Med Chem, 2010).
Activity calls are given as the source filed them. The rule behind the calls is not given here.

Experiments:
[1] = target: Ionotropic glutamate receptor NMDA 1/2D (Rattus norvegicus, UniProt P35439+Q62645); assay: Antagonist activity at rat recombinant NR1-NR2D receptor expressed in Xenopus oocytes at holding potential of -40mV by two-electrode voltage-clamp electrophysiology; format: functional, cell-based, Oocyte
Procedure, shortened: (§1)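 Oocytes expressing rat NR1-1a with NR2A, NR2B, NR2C or NR2D, clamped at −40 mV in Ba2+/HEPES recording solution pH 7.4, 23°C. Current evoked by 100 μM glutamate plus 30 μM glycine. Final DMSO 0.05-0.5%, 5-7 inhibitor concentrations, ≥4 oocytes each. IC50 from Hill fit of normalized mean composite data. Some NR2A oocytes given BAPTA-AM or K-BAPTA.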

[2] = target: Glutamate NMDA receptor; Grin1/Grin2a (Rattus norvegicus, UniProt P35439+Q00959); assay: Antagonist activity at rat recombinant NR1-NR2A receptor expressed in Xenopus oocytes at holding potential of -40mV by two-electrode voltage-clamp electrophysiology; format: functional, cell-based, Oocyte; settings: read-out: IC50
Chain of Glutamate NMDA receptor; Grin1/Grin2a (Q00959 whole entry, other chains not shown): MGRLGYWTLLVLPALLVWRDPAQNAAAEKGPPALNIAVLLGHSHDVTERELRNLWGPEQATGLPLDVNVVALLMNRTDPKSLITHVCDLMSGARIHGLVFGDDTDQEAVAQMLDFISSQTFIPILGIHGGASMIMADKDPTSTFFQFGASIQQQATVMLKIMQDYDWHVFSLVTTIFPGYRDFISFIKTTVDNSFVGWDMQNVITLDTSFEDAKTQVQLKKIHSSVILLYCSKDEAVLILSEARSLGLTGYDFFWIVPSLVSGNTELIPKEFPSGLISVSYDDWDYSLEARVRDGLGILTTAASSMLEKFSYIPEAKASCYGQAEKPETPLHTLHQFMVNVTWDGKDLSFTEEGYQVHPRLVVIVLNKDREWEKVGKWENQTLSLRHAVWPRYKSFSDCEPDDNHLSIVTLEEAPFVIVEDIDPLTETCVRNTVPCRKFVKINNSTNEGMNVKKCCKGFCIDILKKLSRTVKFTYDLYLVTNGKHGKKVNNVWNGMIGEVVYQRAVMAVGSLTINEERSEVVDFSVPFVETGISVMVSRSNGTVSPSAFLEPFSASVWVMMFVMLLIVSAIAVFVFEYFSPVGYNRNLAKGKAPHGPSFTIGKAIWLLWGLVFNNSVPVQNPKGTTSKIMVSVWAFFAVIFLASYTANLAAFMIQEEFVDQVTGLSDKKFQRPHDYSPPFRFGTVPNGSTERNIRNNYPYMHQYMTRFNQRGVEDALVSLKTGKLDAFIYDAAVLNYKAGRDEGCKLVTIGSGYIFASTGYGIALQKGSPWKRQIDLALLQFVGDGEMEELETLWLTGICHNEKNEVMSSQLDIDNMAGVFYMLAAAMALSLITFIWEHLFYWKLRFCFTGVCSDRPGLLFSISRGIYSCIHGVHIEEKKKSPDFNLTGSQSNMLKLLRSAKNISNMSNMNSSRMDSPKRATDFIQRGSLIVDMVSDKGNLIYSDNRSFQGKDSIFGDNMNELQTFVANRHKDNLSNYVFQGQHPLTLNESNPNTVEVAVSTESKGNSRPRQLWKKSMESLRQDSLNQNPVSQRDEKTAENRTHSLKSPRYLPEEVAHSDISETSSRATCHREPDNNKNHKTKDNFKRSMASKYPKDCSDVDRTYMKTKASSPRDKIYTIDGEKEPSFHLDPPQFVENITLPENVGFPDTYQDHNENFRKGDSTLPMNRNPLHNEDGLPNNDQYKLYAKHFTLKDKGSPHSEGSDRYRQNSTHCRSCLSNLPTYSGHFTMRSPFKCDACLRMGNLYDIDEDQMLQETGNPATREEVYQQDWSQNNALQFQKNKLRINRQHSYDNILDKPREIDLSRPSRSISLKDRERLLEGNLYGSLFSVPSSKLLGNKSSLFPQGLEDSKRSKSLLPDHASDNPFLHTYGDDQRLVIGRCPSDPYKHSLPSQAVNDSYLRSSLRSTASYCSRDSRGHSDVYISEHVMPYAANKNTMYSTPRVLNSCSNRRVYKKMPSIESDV
Procedure, shortened: as §1, with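 “data. […]” for “data.”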

[3] = target: Glutamate NMDA receptor; Grin1/Grin2c (Rattus norvegicus, UniProt P35439+Q00961); assay: Antagonist activity at rat recombinant NR1-NR2C receptor expressed in Xenopus oocytes at holding potential of -40mV by two-electrode voltage-clamp electrophysiology; format: functional, cell-based, Oocyte
Chain of Glutamate NMDA receptor; Grin1/Grin2c (Q00961 whole entry, other chains not shown): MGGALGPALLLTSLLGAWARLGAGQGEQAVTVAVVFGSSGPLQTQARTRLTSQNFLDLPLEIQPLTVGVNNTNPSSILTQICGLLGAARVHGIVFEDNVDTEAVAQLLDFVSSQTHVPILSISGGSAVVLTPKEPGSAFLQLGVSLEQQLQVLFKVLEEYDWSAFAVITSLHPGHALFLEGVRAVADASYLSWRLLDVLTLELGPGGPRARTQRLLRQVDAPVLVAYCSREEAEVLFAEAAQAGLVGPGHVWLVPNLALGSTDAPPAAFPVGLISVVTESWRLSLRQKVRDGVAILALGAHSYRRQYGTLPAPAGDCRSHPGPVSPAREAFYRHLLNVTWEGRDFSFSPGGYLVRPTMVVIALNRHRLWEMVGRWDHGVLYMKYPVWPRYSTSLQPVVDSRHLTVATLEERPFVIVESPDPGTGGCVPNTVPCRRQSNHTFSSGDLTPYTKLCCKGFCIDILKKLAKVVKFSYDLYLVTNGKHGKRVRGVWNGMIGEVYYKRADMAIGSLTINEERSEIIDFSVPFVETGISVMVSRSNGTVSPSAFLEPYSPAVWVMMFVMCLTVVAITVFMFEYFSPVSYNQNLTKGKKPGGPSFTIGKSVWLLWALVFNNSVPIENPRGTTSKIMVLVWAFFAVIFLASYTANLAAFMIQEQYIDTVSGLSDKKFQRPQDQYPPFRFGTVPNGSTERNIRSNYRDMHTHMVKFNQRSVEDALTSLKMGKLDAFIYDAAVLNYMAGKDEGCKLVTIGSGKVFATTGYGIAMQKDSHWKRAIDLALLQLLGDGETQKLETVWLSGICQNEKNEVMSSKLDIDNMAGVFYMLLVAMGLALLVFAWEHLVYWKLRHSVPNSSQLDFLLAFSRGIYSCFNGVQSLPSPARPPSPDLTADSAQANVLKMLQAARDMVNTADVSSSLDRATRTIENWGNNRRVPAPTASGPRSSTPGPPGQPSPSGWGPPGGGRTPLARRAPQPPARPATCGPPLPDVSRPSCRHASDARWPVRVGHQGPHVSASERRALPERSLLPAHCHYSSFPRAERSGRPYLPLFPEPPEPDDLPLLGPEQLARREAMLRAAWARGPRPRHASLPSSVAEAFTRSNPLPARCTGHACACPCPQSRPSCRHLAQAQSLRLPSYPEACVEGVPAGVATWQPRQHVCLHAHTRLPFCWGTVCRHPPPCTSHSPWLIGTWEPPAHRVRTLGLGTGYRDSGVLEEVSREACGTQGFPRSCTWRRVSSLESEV
Procedure, shortened: as §1, with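 “data. […]” for “data.”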

[4] = target: Glutamate NMDA receptor; Grin1/Grin2b (Rattus norvegicus, UniProt P35439+Q00960); assay: Antagonist activity at rat recombinant NR1-NR2B receptor expressed in Xenopus oocytes at holding potential of -40mV by two-electrode voltage-clamp electrophysiology; format: functional, cell-based, Oocyte; settings: read-out: IC50
Chain of Glutamate NMDA receptor; Grin1/Grin2b (Q00960 whole entry, other chains not shown): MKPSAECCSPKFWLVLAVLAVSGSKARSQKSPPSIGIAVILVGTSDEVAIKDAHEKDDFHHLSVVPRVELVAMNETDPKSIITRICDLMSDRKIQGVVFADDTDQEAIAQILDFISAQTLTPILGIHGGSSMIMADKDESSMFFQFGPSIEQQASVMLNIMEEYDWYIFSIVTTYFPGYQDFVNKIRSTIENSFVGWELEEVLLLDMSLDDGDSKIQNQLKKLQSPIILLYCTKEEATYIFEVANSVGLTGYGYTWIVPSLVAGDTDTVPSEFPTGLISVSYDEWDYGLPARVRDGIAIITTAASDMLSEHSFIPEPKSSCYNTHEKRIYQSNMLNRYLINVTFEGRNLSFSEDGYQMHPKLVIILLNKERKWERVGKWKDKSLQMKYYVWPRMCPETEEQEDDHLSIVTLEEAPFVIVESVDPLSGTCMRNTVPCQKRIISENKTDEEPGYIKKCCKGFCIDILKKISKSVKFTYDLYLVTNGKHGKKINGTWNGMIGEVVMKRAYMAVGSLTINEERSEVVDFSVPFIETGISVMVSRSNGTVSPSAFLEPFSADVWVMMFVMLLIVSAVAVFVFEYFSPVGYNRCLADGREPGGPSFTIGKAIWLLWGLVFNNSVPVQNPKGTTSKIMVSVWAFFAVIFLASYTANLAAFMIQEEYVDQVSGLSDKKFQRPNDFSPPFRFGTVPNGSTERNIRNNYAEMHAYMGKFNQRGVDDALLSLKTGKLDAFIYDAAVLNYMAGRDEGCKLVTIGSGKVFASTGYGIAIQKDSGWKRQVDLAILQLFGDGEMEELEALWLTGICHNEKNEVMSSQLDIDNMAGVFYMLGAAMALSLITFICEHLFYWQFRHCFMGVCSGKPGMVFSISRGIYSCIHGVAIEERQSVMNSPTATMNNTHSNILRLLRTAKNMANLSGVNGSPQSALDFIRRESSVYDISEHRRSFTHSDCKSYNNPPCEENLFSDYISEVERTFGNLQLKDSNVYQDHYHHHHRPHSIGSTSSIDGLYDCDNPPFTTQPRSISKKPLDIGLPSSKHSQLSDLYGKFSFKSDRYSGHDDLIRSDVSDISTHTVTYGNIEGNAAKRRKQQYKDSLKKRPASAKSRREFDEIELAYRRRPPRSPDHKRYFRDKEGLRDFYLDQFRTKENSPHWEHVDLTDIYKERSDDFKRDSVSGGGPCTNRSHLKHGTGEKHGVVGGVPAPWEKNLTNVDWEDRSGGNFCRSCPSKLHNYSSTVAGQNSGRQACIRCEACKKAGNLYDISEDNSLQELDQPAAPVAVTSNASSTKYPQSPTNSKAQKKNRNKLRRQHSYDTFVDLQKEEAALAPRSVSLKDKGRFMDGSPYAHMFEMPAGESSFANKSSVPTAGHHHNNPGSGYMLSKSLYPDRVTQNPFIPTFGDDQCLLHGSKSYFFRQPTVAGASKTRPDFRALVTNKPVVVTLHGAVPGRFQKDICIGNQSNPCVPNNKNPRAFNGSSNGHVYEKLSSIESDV
Procedure, shortened: as §1, with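 “data. […]” for “data.”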

Glutamate receptor 1 = Glutamate receptor 1 (Rattus norvegicus, UniProt P19490); assay: Antagonist activity at rat recombinant GLuR1 expressed in Xenopus oocytes assessed as inhibition of glutamate-induced current by two-electrode voltage-clamp electrophysiology; format: functional, cell-based, Oocyte
Chain of Glutamate receptor 1 (P19490 whole entry, the tested form may be a part): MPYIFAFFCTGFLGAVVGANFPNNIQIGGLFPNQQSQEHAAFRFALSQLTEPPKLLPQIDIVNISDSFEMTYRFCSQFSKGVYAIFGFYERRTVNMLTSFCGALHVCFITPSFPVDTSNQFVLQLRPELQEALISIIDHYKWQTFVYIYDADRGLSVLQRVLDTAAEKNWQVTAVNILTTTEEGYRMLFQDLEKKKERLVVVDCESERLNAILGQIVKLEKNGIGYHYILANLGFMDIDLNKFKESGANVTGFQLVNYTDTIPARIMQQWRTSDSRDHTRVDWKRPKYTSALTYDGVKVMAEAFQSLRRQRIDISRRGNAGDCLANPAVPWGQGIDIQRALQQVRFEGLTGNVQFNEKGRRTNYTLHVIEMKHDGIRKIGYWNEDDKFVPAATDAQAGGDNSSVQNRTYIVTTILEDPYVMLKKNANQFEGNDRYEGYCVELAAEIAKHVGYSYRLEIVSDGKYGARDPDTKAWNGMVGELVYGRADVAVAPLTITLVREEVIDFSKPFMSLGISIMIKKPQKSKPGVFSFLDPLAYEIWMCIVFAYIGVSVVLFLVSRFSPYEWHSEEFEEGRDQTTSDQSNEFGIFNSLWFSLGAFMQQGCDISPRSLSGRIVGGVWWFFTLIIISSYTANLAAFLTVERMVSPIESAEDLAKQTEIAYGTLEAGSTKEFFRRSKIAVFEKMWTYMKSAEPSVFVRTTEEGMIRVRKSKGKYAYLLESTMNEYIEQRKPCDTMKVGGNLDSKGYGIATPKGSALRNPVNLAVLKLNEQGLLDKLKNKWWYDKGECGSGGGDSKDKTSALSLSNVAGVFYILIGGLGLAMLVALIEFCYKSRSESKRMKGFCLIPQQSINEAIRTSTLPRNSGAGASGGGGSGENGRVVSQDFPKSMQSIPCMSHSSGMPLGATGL
Procedure, shortened: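 Two-electrode voltage clamp at −40 mV on Xenopus oocytes expressing rat GluR1, perfused with 90 NaCl, 1.0 KCl, 0.5 BaCl2, 0.005 EDTA, 10 HEPES (mM), pH 7.4, 23°C; activated by 100 μM glutamate. From 20 mM DMSO stocks, 5-7 concentrations, ≥4 oocytes each. Hill fit to mean composite curves normalized to control, minimum usually fixed at 0. Response >75% at 100 μM reported as >300 μM.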

[5] = target: Glutamate receptor ionotropic, kainate 2 (Rattus norvegicus, UniProt P42260); assay: Antagonist activity at rat recombinant GLuR6 expressed in Xenopus oocytes assessed as inhibition of glutamate-induced current by two-electrode voltage-clamp electrophysiology; format: functional, cell-based; settings: oocyte
Procedure, shortened: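 Rat GluR6 expressed in Xenopus oocytes, pretreated with 10 μM concanavalin A for 10 min, then activated by 100 μM glutamate. Cells were held at −40 mV in 90 mM NaCl, 1.0 KCl, 0.5 BaCl2, 0.005 EDTA and 10 HEPES, pH 7.4, at 23°C. Compounds were diluted from 20 mM DMSO stocks, final DMSO 0.05-0.5%. Concentration-effect curves were recorded.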

Rattus norvegicus [6] = species on record: Rattus norvegicus; assay: Selectivity ratio of IC50 for rat recombinant NR1-NR2A receptor to IC50 for rat recombinant NR1-NR2D receptor
Procedure, shortened: (§2)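 Ratio of fitted IC50 values, either NR2A/NR2D or GluR1/NR2D, from two-electrode voltage-clamp Hill fits in oocytes. Where noted, calculated from IC50 values rounded to the nearest μM.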

Rattus norvegicus [7] = species on record: Rattus norvegicus; assay: Selectivity ratio of IC50 for rat recombinant GLuR1 to IC50 for rat recombinant NR1-NR2D receptor; procedure, shortened: as §2
[8] = target: T1, Ionotropic glutamate receptor NMDA 1/2D (Rattus norvegicus) (UniProt P35439+Q62645); assay: Antagonist activity at rat recombinant NR1-NR2D receptor expressed in Xenopus oocytes at 30 uM at holding potential of -40mV by two-electrode voltage-clamp electrophysiology in presence of up to 1000/300 uM of glutamate/glycine; format: functional, cell-based; settings: Oocyte
Procedure, shortened: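 NR1/NR2D oocytes held at −40 mV. Inhibition by 30 μM compound was compared with glutamate/glycine at 100/30 μM and raised to 1000/300 μM, to test whether higher agonist surmounts block. n=4.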

[9] = target: T1, Ionotropic glutamate receptor NMDA 1/2D (Rattus norvegicus); assay: Antagonist activity at rat recombinant NR1-NR2D receptor expressed in Xenopus oocytes at 10 uM at holding potential of -40mV by two-electrode voltage-clamp electrophysiology; format: functional, cell-based; settings: Oocyte
[10] = target: T1, Ionotropic glutamate receptor NMDA 1/2D (Rattus norvegicus); assay: Antagonist activity at rat recombinant NR1-NR2D receptor expressed in Xenopus oocytes at 10 uM at holding potential of +40mV by two-electrode voltage-clamp electrophysiology; format: functional, cell-based; settings: Oocyte

| IC50 [1] [µM] | IC50 [2] [µM] | IC50 [3] [µM] | IC50 [4] [µM] | IC50 (Glutamate receptor 1) [µM] | Ratio IC50 (Rattus norvegicus [6]) | Activity [8] | Activity [9] | Activity [10] | Structure (SMILES) | IC50 [5] | Ratio IC50 (Rattus norvegicus [7]) |
| --- | --- | --- | --- | --- | --- | --- | --- | --- | --- | --- | --- |
| 15 | 64 | 15 | 93 | > 300 |  |  |  |  | O=C(O)c1ccc(-n2c(/C=C/c3ccc([N+](=O)[O-])cc3)nc3ccccc3c2=O)cc1 | Not Active |  |
| 9 | 21 | 12 | 30 | 32 |  | Active | Active | Active | O=C(O)c1ccc(-n2c(/C=C/c3cccc([N+](=O)[O-])c3)nc3ccccc3c2=O)cc1 | Not Active |  |
| 148 | > 300 | 258 | 235 | > 300 |  |  |  |  | O=C(O)c1ccccc1-n1c(/C=C/c2cccc([N+](=O)[O-])c2)nc2ccccc2c1=O | Not Active |  |
| 7 | 17 | 8 | 20 | 5 |  |  |  |  | O=C(O)c1cccc(-n2c(/C=C/c3ccccc3[N+](=O)[O-])nc3ccccc3c2=O)c1 | Not Active |  |
| 27 | 135 | 33 | 177 | > 300 |  |  |  |  | O=C(O)c1cccc(-n2c(/C=C/c3ccc([N+](=O)[O-])cc3)nc3ccccc3c2=O)c1 | Not Active |  |
| 15 | 100 | 19 | 69 | 32 |  |  |  |  | O=C(O)c1cccc(-n2c(/C=C/c3cccc([N+](=O)[O-])c3)nc3ccccc3c2=O)c1 | Not Active |  |
| 2 | 12 | 5 | 15 | 27 | 6 |  |  |  | Cc1ccc2nc(/C=C/c3cccc([N+](=O)[O-])c3)n(-c3ccc(C(=O)O)cc3)c(=O)c2c1 |  | 14 |
|  | 11 | 8 | 17 |  |  |  |  |  | O=C(O)c1ccc(-n2c(/C=C/c3ccccc3[N+](=O)[O-])nc3ccccc3c2=O)cc1 | Not Active |  |
| 4 | 19 | 4 | 30 | 131 | 5 |  |  |  | O=C(O)c1ccc(-n2c(/C=C/c3cccc([N+](=O)[O-])c3)nc3ccc(/C=C/c4ccccc4)cc3c2=O)cc1 |  | 33 |
| 9 | 56 | 12 | 243 | 87 | 6 |  |  |  | O=C(O)c1ccc(-n2c(/C=C/c3cccc([N+](=O)[O-])c3)nc3c(Cl)cccc3c2=O)cc1 |  | 10 |
| 7 | 101 | 6 | 98 | 200 | 14 |  |  |  | CC(C)c1ccc2nc(/C=C/c3cccc([N+](=O)[O-])c3)n(-c3ccc(C(=O)O)cc3)c(=O)c2c1 |  | 29 |
| 2 | 11 | 2 | 3 | 5 | 6 |  |  |  | O=C(O)c1ccc(-n2c(/C=C/c3cccc([N+](=O)[O-])c3)nc3ccc(-c4ccccc4)cc3c2=O)cc1 |  | 3 |
| 26 | 39 | 22 | 25 | 21 | 2 |  |  |  | Cc1ccc2nc(/C=C/c3ccccc3)n(-c3ccc(C(=O)O)cc3)c(=O)c2c1 |  | 1 |
| 22 | 211 | 42 | 79 | 244 | 10 |  |  |  | CSc1ccc(/C=C/c2nc3ccccc3c(=O)n2-c2ccc(C(=O)O)cc2)cc1 |  | 11 |

| Structure (SMILES) | IC50 [1] [µM] | IC50 [2] [µM] | IC50 [3] [µM] | IC50 [4] [µM] | IC50 (Glutamate receptor 1) [µM] | Ratio IC50 (Rattus norvegicus [6]) | Activity [8] | Activity [9] | Activity [10] | IC50 [5] | Ratio IC50 (Rattus norvegicus [7]) |
| --- | --- | --- | --- | --- | --- | --- | --- | --- | --- | --- | --- |
| O=C(O)c1ccccc1-n1c(/C=C/c2ccc([N+](=O)[O-])cc2)nc2ccccc2c1=O | 278 | > 300 | > 300 | 197 | > 300 |  |  |  |  | Not Active |  |
| COc1ccccc1-n1c(/C=C/c2ccc([N+](=O)[O-])cc2)nc2ccccc2c1=O | 290 | > 300 | > 300 | > 300 | > 300 | > 1 |  |  |  | Not Active | 1 |
| COc1ccc(-n2c(/C=C/c3ccccc3[N+](=O)[O-])nc3ccccc3c2=O)cc1 | 125 | > 300 | 143 |  | 223 |  |  |  |  | Not Active |  |
| COc1ccc(-n2c(/C=C/c3ccc([N+](=O)[O-])cc3)nc3ccccc3c2=O)cc1 | 221 | > 300 | 181 | 98 | > 300 |  |  |  |  | Not Active |  |
| COc1ccc(-n2c(/C=C/c3cccc([N+](=O)[O-])c3)nc3ccccc3c2=O)cc1 | 168 | > 300 | 152 | > 300 | 178 |  |  |  |  | Not Active |  |
| COc1cccc(-n2c(/C=C/c3ccc([N+](=O)[O-])cc3)nc3ccccc3c2=O)c1 | > 300 | > 300 | > 300 |  | > 300 |  |  |  |  | Not Active | 1 |
| COc1ccccc1-n1c(/C=C/c2cccc([N+](=O)[O-])c2)nc2ccccc2c1=O | > 300 | > 300 | > 300 |  | > 300 |  |  |  |  | Not Active | 1 |
| COc1cccc(-n2c(/C=C/c3cccc([N+](=O)[O-])c3)nc3ccccc3c2=O)c1 | 186 | > 300 | 205 | 262 | > 300 | 2 |  |  |  | Not Active | 2 |
| O=c1c2cc(I)ccc2nc(/C=C/c2cccnc2)n1-c1ccccc1 | 108 | 132 | > 300 | > 300 | > 300 | 1 |  |  |  |  | 3 |
| COc1ccccc1-n1c(/C=C/c2ccccc2[N+](=O)[O-])nc2ccccc2c1=O | 5 | 4 | 4 | 7 | 14 |  |  |  |  | Not Active |  |
| Cc1ccccc1-n1c(/C=C/c2cccnc2)nc2ccc(I)cc2c1=O | 25 | > 300 | 70 | 156 | 83 | > 12 |  |  |  |  | 3 |
| COc1cccc(-n2c(/C=C/c3ccccc3[N+](=O)[O-])nc3ccccc3c2=O)c1 | > 300 | > 300 | > 300 |  | > 300 |  |  |  |  | Not Active | 1 |
